In series [1] the target is Nuclear receptor subfamily 1 group I member 3 (Mus musculus, UniProt O35627, N175A). As to the kind of experiment: Decrease in mouse CAR N175A mutant activation expressed in HEK293 cells at 10 uM by mammalian one-hybrid assay. As to conditions: read-out: Activity. The series is classed as cell-based. Put shortly: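 GAL4-DBD fused to mouse CAR LBD (residues 118-358), wild-type or point mutant, cotransfected with UASx4-tk-luc reporter and pCMVβ into HEK293 cells. Cells were exposed to final 1 µM, 2 µM or 10 µM test chemical, or 0.1% v/v DMSO, for 24 h after transfection. Luciferase was normalized to β-galactosidase and set against empty GAL4 vector (=1.0). Mean ± standard deviation, three independent experiments.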

Series [2] deals with Nuclear receptor subfamily 1 group I member 3 (Mus musculus, UniProt O35627, F171A). The experiment in a line: Enhancement of nuclear co-repressor receptor binding to mouse CAR F171A mutant […] at 10 uM by yeast two-hybrid assay. The format is cell-based. The method, boiled down: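 Yeast two-hybrid assay. Yeast co-expressing wild-type or mutant mouse CAR LBD and the NCoR partner were selected on SD plates lacking leucine and tryptophan. Pooled, amplified colonies were treated with DMSO or test chemical for 3.5 h. β-galactosidase activity was normalized to cell density and referenced to the 10 µM androstenol interaction (=100). Mean ± standard deviation of two determinations, each in triplicate.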

Series [3] deals with T1, Nuclear receptor subfamily 1 group I member 3 (Mus musculus, UniProt O35627, L212A). As to the kind of experiment: Effect on steroid receptor co-activator 1 binding to mouse CAR L212A mutant […] at 10 uM by yeast two-hybrid assay. The series is classed as cell-based. As to conditions: read-out: Activity. The method, boiled down: (§1)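 Yeast two-hybrid assay. Yeast co-expressing wild-type or mutant mouse CAR LBD and the SRC-1 partner were selected on SD plates lacking leucine and tryptophan. Random colonies were pooled and amplified, then treated with DMSO or test chemical for 3.5 h. β-galactosidase activity was normalized to cell density and set relative to wild-type mCAR + SRC-1 with DMSO (=100). Mean ± standard deviation of two determinations, each in triplicate.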

Series [4] has as its target T2, Nuclear receptor subfamily 1 group I member 3 (Mus musculus, UniProt O35627, I252L). As to the kind of experiment: Enhancement of steroid receptor coactivator 1 binding to mouse CAR I252L mutant […] at 10 uM by yeast two-hybrid assay. The format is cell-based. Put shortly: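 Yeast two-hybrid: yeast expressing wild-type or mutant mouse CAR LBD plus SRC-1 or NCoR, selected on SD medium lacking Leu and Trp. Pooled colonies treated with DMSO or test chemical for 3.5 h. β-Galactosidase normalized to cell density. SRC-1 reference: wild-type + DMSO = 100. NCoR reference: 10 µM androstenol = 100. Mean ± SD, two independent determinations, each in triplicate.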

In series [5] the target is T3, Nuclear receptor subfamily 1 group I member 3 (Mus musculus, UniProt O35627, L253F). As to the kind of experiment: Effect on nuclear co-repressor receptor binding to mouse CAR L253F mutant […] at 10 uM by yeast two-hybrid assay. The format is cell-based. As to conditions: read-out: Activity. The method, boiled down:
(§2)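 Yeast expressing wild-type or mutant mouse CAR LBD plus NCoR, selected on SD plates lacking leucine and tryptophan. Pooled colonies treated with DMSO or compound for 3.5 h. β-Galactosidase activity normalized to cell density. Reference is 10 µM androstenol (=100). Mean ± SD of two independent determinations, each in triplicate.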

For series [6], the target named is Nuclear receptor subfamily 1 group I member 3 (Mus musculus, UniProt O35627, Y336A). As to the kind of experiment: Decrease in steroid receptor coactivator 1 binding to mouse CAR Y336A mutant […] at 10 uM by yeast two-hybrid assay. Particulars: read-out: Activity. The format is cell-based. The method, boiled down: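 Yeast expressing wild-type or mutant mouse CAR LBD plus SRC-1, selected on SD plates lacking leucine and tryptophan. Pooled colonies treated with DMSO or compound for 3.5 h. β-Galactosidase activity normalized to cell density. Reference is wild-type CAR + SRC-1 with DMSO (=100). Mean ± SD of two independent determinations, each in triplicate.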

Series [7] deals with T4, Nuclear receptor subfamily 1 group I member 3 (Mus musculus, UniProt O35627, T350A). As to the kind of experiment: Decrease in nuclear co-repressor receptor binding to mouse CAR T350A mutant […] at 10 uM by yeast two-hybrid assay. More on the design: scale not given: the % may be the effect or the level left. The format is cell-based.
The target of series [8] is T5, Nuclear receptor subfamily 1 group I member 3 (Mus musculus, UniProt O35627, H213A). Particulars: HEK293, mouse, read-out: Activity.
Series [9] addresses T2, Nuclear receptor subfamily 1 group I member 3. Particulars: HEK293, mouse, read-out: Activity.
Series [10] deals with Nuclear receptor subfamily 1 group I member 3 (Mus musculus, UniProt O35627, T350M). Particulars: HEK293, mouse, read-out: Activity.
Series [11] addresses T6, Nuclear receptor subfamily 1 group I member 3 (Mus musculus, UniProt O35627, F171L). The experiment in a line: Decrease in nuclear co-repressor receptor binding to mouse CAR F171L mutant […] at 10 uM by yeast two-hybrid assay. The format is cell-based. Set-up: scale not given: the % may be the effect or the level left. The method, boiled down:
as §2

The target in series [12] is T6, Nuclear receptor subfamily 1 group I member 3. As to the kind of experiment: Enhancement of steroid receptor coactivator 1 binding to mouse CAR F171L mutant […] at 10 uM by yeast two-hybrid assay. The format is cell-based. Put shortly: as §1
Series [13] addresses T1, Nuclear receptor subfamily 1 group I member 3. The experiment in a line: Enhancement of steroid receptor co-activator 1 binding to mouse CAR L212A mutant […] at 10 uM by yeast two-hybrid assay. The format is cell-based.
The target in series [14] is T4, Nuclear receptor subfamily 1 group I member 3. Particulars: HEK293, mouse, read-out: Activity.
In series [15] the target is T3, Nuclear receptor subfamily 1 group I member 3. As to conditions: HEK293, mouse, read-out: Activity.
The target in series [16] is T6, Nuclear receptor subfamily 1 group I member 3. As to the kind of experiment: Decrease in mouse CAR F171L mutant activation expressed in HEK293 cells at 10 uM by mammalian one-hybrid assay. The format is cell-based. As to conditions: read-out: Activity. Put shortly: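 GAL4 DBD fused to mouse CAR LBD (residues 118-358), wild type or point mutant, cotransfected with UASx4-tk-luc reporter and pCMVβ into HEK293 cells. Cells cultured with DMSO (0.1% v/v) or compound (final 1, 2 or 10 µM). Lysed 24 h post-transfection. Luciferase normalized to β-galactosidase, expressed relative to empty GAL4 vector (=1.0). Mean ± SD, three independent experiments.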

The target of series [17] is T5, Nuclear receptor subfamily 1 group I member 3. As to conditions: HEK293, mouse, read-out: Activity. The source holds these as a separate data set.

T3 sequence (O35627 whole entry L253F, the tested form may be a part): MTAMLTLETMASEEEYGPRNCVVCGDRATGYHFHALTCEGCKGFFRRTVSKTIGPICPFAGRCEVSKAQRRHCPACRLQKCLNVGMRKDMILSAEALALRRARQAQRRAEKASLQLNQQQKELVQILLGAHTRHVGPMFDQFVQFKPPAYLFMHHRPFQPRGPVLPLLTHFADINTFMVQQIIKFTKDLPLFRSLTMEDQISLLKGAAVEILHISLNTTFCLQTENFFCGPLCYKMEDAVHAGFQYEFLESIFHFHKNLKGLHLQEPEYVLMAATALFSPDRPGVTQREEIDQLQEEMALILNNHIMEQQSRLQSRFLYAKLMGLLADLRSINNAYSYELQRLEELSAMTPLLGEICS
T4 sequence (O35627 whole entry T350A): as the sequence (O35627 whole entry L253F, the tested form may be a part) above, with F253L, T350A counted along it
T6 sequence (O35627 whole entry F171L): as the sequence (O35627 whole entry L253F, the tested form may be a part) above, with F171L, F253L counted along it
T2 sequence (O35627 whole entry I252L, the tested form may be a part): as the sequence (O35627 whole entry L253F, the tested form may be a part) above, with I252L, F253L counted along it
T1 sequence (O35627 whole entry L212A, the tested form may be a part): as the sequence (O35627 whole entry L253F, the tested form may be a part) above, with L212A, F253L counted along it
T5 sequence (O35627 whole entry H213A): as the sequence (O35627 whole entry L253F, the tested form may be a part) above, with H213A, F253L counted along it
Sequence of Nuclear receptor subfamily 1 group I member 3 (Mus musculus, UniProt O35627, T350M) (O35627 whole entry T350M): as the sequence (O35627 whole entry L253F, the tested form may be a part) above, with F253L, T350M counted along it
Sequence of Nuclear receptor subfamily 1 group I member 3 (Mus musculus, UniProt O35627, N175A) (O35627 whole entry N175A, the tested form may be a part): as the sequence (O35627 whole entry L253F, the tested form may be a part) above, with N175A, F253L counted along it
Sequence of Nuclear receptor subfamily 1 group I member 3 (Mus musculus, UniProt O35627, F171A) (O35627 whole entry F171A, the tested form may be a part): as the sequence (O35627 whole entry L253F, the tested form may be a part) above, with F171A, F253L counted along it
Sequence of Nuclear receptor subfamily 1 group I member 3 (Mus musculus, UniProt O35627, Y336A) (O35627 whole entry Y336A, the tested form may be a part): as the sequence (O35627 whole entry L253F, the tested form may be a part) above, with F253L, Y336A counted along it

Consider `COc1ccc(C(=O)CCCc2ccccc2)cc1`, for which the inhibition at 10 µM is < 50% in series [1]; ≥ 50% in series [6]; 50% in series [8]; 50% in series [9]; 50% in [10]. Further, the Activity result in [2], in series [4] and in series [7] was “>= 50%” throughout. The activity at 10 µM in series [3] and in series [5] was < 50% throughout.

Regarding `COc1ccccc1CC(CC(=O)Cc1ccccc1)OC` (centres undefined), the inhibition at 10 µM in [1] was 50%; in series [8], 50%; in series [9], < 50%; in [14] it was 50%; in series [10], < 50%; in series [15], ≥ 50%. The Activity entry in [11] is recorded as “>= 50%”; in [12], > 50%; in [13], > 150%; in [4], > 50%; in [7] it was “>= 50%”.

Consider `C[C@]12CC[C@@H](O)C[C@@H]1CC[C@@H]1[C@@H]2CC[C@]2(C)C=CC[C@@H]12` [ANDROSTENOL], for which the inhibition at 10 µM is < 50% in series [16], < 50% in [9], ≥ 50% in series [17] and ≥ 50% in [15]. The Activity entry in series [11] and in series [7] was “>= 50%” each time. In series [3], the activity at 10 µM is < 50%.

On to `COc1ccc(C(c2ccc(OC)cc2)C(Cl)(Cl)Cl)cc1` [METHOXYCHLOR], for which the inhibition at 10 µM in [16] is < 50%; in [6], ≥ 50%; in series [9], 50%; in series [14] it was 50%; in series [17], ≥ 50%. For the same molecule, the Activity result in series [2], in [12], in series [13], in series [4] and in [7] was “>= 50%” throughout. The activity at 10 µM in series [5] is < 50%.

Values taken from ChEMBL document CHEMBL1152300, “Ligand specificity of constitutive androstane receptor as probed by induced-fit docking and mutagenesis” (J Med Chem, 2008).
